Experimental data as given in ChEMBL document CHEMBL3860103, “Antibacterial and Antibiofilm Activity of Cationic Small Molecules with Spatial Positioning of Hydrophobicity: An in Vitro and in Vivo Evaluation” (J Med Chem, 2016).
Active and inactive are the calls of the source. The calls are words filed in the database; no cut-off is given here.

How the values were obtained:
[1] = tested on: Escherichia coli; test: Induction of biofilm disruption in Escherichia coli after 24 hrs by confocal laser-scanning microscopy; assay type: functional
Outline: (§1)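 Biofilms grown on glass coverslips from ~10^5 CFU/mL: S. aureus in nutrient medium + 1% glucose + 1% NaCl, 24 h; E. coli in M9 + 0.5% glycerol + 0.02% casamino acid, 72 h; stationary, 37 °C. After PBS wash, treated 24 h at 37 °C with 32 µg/mL in the same medium; media-only control. Stained with SYTO 9 (5 µM), imaged by confocal microscopy.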

[2] = tested on: Staphylococcus aureus; test: Induction of biofilm disruption in Staphylococcus aureus after 24 hrs by confocal laser-scanning microscopy; assay type: functional; outline: as §1
[3] = Induction of hemolysis in human RBC incubated for 1 hr; assay type: cell-based, Erythrocyte; settings: red blood cells
Outline: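 Washed human RBCs from heparinized blood, 5 vol% in PBS, mixed 3:1 with serially diluted compounds; 1 h at 37 °C. Centrifuged; supernatant A540 read. Hemolysis % = (A−A0)/(Atotal−A0)×100, with water as 0% and 0.1 vol% Triton X-100 as full lysis.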

[4] = tested on: Staphylococcus aureus; test: Antibacterial activity against Staphylococcus aureus incubated for 24 hrs; assay type: functional
Outline: (§2)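 Broth microdilution: 6 h cultures diluted to ~10^5 CFU/mL in medium; compounds 2-fold serially diluted in water, mixed 1:3 with bacterial suspension. Incubated 24 h, 37 °C; OD600 read. MIC = concentration with OD similar to medium-only control. Triplicate wells, experiments repeated at least twice.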

[5] = tested on: Staphylococcus aureus; test: Antibacterial activity against methicillin-resistant Staphylococcus aureus incubated for 24 hrs; assay type: functional
Outline: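 MRSA (ATCC 33591) from a 6 h culture (~10^9 CFU/mL), diluted to ~10^5 CFU/mL in medium. Compounds in water, 2-fold serial dilutions, combined with the bacteria at 1:3 by volume and incubated 24 h at 37 °C. OD600 read. MIC is the lowest concentration whose OD matches the media-only control. Triplicate wells; experiments repeated at least twice.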

[6] = tested on: Escherichia coli; test: Antibacterial activity against Escherichia coli incubated for 24 hrs; assay type: functional; outline: as §2
[7] = Toxicity in HEK293 cells assessed as partial induction of cell death at 32 ug/ml incubated for 24 hrs by calcein AM and propidium iodide dye based fluorescence microscopy; settings: human, hek293, 24 h
Outline: (§3)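 HEK 293 cells seeded ~10^4 cells/well, treated with compounds for 24 h (16, 32 or 64 µg/mL); 0.1% Triton X positive, untreated negative control. Stained with calcein AM (2 µM) and PI (4.5 µM) 15 min at 37 °C, 5% CO2; imaged by fluorescence microscopy, 20X objective.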

[8] = Selectivity index, ratio of HC50 for induction of hemolysis in human RBC to MIC for Staphylococcus aureus
[9] = tested on: Escherichia coli; test: Induction of membrane permeabilization in Escherichia coli at 32 ug/ml after 0 to 20 mins by propidium iodide dye based assay; assay type: functional
Outline: (§4)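 Membrane permeabilization of S. aureus or E. coli followed as increase in propidium iodide fluorescence after adding compounds at 32 µg/mL.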

[10] = Toxicity in HEK293 cells assessed as induction of cell death at 64 ug/ml incubated for 24 hrs by calcein AM and propidium iodide dye based fluorescence microscopy; settings: human, hek293, 24 h; outline: as §3
[11] = Toxicity in HEK293 cells assessed as cell density level at 16 ug/ml incubated for 24 hrs by calcein AM and propidium iodide dye based fluorescence microscopy; settings: human, hek293, 24 h; outline: as §3
[12] = tested on: Staphylococcus aureus; test: Induction of membrane depolarization in Staphylococcus aureus at 32 ug/ml after 0 to 20 mins by […] dye based assay; assay type: functional
Outline: (§5)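 Membrane-potential dye DiSC3(5) taken up by S. aureus or E. coli; depolarization followed as rise in dye fluorescence after adding compounds at 32 µg/mL.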

[13] = tested on: Staphylococcus aureus; test: Induction of membrane permeabilization in Staphylococcus aureus at 32 ug/ml after 0 to 20 mins by propidium iodide dye based assay; assay type: functional; outline: as §4
[14] = tested on: Escherichia coli; test: Induction of membrane depolarization in Escherichia coli at 32 ug/ml after 0 to 20 mins by […] dye based assay; assay type: functional; outline: as §5
[15] = Selectivity index, ratio of HC50 for induction of hemolysis in human RBC to MIC for Escherichia coli
[16] = tested on: Mus musculus; test: Toxicity in topically dosed mouse assessed as induction of less fur appearance at 200 mg/kg after 14 days by OECD425 guidelines based method; assay type: organism-based; settings: in vivo, topical_or_ocular, 336 h
[17] = tested on: Mus musculus; test: Toxicity in topically dosed mouse assessed as induction of skin darkening at 200 mg/kg after 14 days by OECD425 guidelines based method; assay type: organism-based; settings: in vivo, topical_or_ocular, 336 h
[18] = Induction of membrane hydration changes in Laurdan dye containing DPPG:DPPE (88:12) liposomes assessed as reduction in general polarization at 25 to 100 ug/ml by luminescence spectrometry; assay type: physicochemical
Outline: (§6)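 Liposomes of 0.5 mM DPPG:DPPE (88:12) or 0.5 mM DPPC with Laurdan (lipid:dye 100:1), hydrated in PBS pH 7.4, 10 freeze–thaw cycles, sonicated 15 min at 70 °C. Compounds added in PBS (lipid:compound 7.4:1), tested at 25, 50, 100 µg/mL; emission at 440 and 490 nm (ex 350 nm), 37 °C. GP = (I440−I490)/(I440+I490).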

[19] = Induction of membrane hydration changes in Laurdan dye containing DPPC liposomes assessed as reduction in general polarization at 25 to 100 ug/ml by luminescence spectrometry; assay type: physicochemical; outline: as §6
[20] = Toxicity in HEK293 cells assessed as induction of cell death at 32 ug/ml incubated for 24 hrs by calcein AM and propidium iodide dye based fluorescence microscopy; settings: human, hek293, 24 h; outline: as §3
[21] = tested on: Staphylococcus aureus; test: Antibacterial activity against Staphylococcus aureus infected in BALB/c mouse model of superficial skin infection and biofilm formation assessed as reduction in bacterial load in skin at 40 mg/kg applied topically once daily for 4 days and measured 18 hrs after last dose by FEI field emission scanning electron microscopy relative to un-treated control; assay type: functional, organism-based
Outline: (§7)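 Female BALB/c mice (6–8 weeks, 18–22 g) made neutropenic with cyclophosphamide i.p. (150 mg/kg, then 100 mg/kg 3 days later), anesthetized, backs shaved, wounded and infected with MRSA ATCC 33591. After 24 h biofilm formation, 40 mg/kg applied topically to wound once daily for 4 days (n = 5/group; untreated control). Skin collected 18 h after last dose for CFU/g; portions formalin-fixed for SEM.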

[22] = tested on: Staphylococcus aureus; test: Antibacterial activity against Staphylococcus aureus infected in BALB/c mouse model of superficial skin infection and biofilm formation assessed as reduction in bacterial load in skin at 40 mg/kg applied topically once daily for 4 days and measured 18 hrs after last dose; assay type: functional; outline: as §7

Compound	HC50 at 1 h [3]	MIC [4]	MIC [5]	MIC [6]	further results
CCCCCCCCCCCCCC[N+](C)(C)Cc1ccccc1	–	–	–	–	MBEC [1]: Active; MBEC [2]: Active
CCCCCCNC(=O)C[N+](C)(C)CC[N+](C)(C)CC(=O)NCCCCCC.[Br-].[Br-]	> 1000 µg/mL	125 µg/mL	250 µg/mL	250 µg/mL	–
CCCCCCCCCCNC(=O)C[N+](C)(C)CCCCCCCCCC[N+](C)(C)CC(=O)NCCCCCCCCCC.[Br-].[Br-]	55 µg/mL	4 µg/mL	4 µg/mL	8 µg/mL	–
CCCCCCNC(=O)C[N+](C)(C)CCCC[N+](C)(C)CC(=O)NCCCCCC.[Br-].[Br-]	> 1000 µg/mL	62.5 µg/mL	125 µg/mL	125 µg/mL	–
CCCCCCCCNC(=O)C[N+](C)(C)CCCCCCCC[N+](C)(C)CC(=O)NCCCCCCCC.[Br-].[Br-]	212 µg/mL	1 µg/mL	2 µg/mL	2 µg/mL	Activity [7]: Toxic; Selectivity Index [8]: 182; Activity [9]: Active; Activity [10]: Toxic; Activity [11]: Toxic; Activity [12]: Active; Activity [13]: Active; Activity [14]: Active; Selectivity Index [15]: 106
CCCCCCCCCCNC(=O)C[N+](C)(C)CCCCCC[N+](C)(C)CC(=O)NCCCCCCCCCC.[Br-].[Br-]	58 µg/mL	2 µg/mL	2 µg/mL	2 µg/mL	–
CCCCCCCCNC(=O)C[N+](C)(C)CCCCCCCCCCCC[N+](C)(C)CC(=O)NCCCCCCCC.[Br-].[Br-]	65 µg/mL	1 µg/mL	1 µg/mL	2 µg/mL	–
CCCCCCNC(=O)C[N+](C)(C)CCCCCCCC[N+](C)(C)CC(=O)NCCCCCC.[Br-].[Br-]	> 1000 µg/mL	16 µg/mL	31 µg/mL	31 µg/mL	–
CCCCCCCCCCNC(=O)C[N+](C)(C)CCCC[N+](C)(C)CC(=O)NCCCCCCCCCC.[Br-].[Br-]	60 µg/mL	2 µg/mL	2 µg/mL	2 µg/mL	Selectivity Index [8]: 30; Activity [16]: Toxic; Activity [9]: Active; Activity [17]: Toxic; Activity [18]: Active; Activity [19]: Active; Activity [10]: Toxic; Activity [11]: Toxic; MBEC [2]: 31.2 to 62.5 µg/mL; Activity [12]: Active; Activity [20]: Toxic; Activity [13]: Active; Activity [14]: Active; Selectivity Index [15]: 30
CCCCCCCCNC(=O)C[N+](C)(C)CCCCCCCCCC[N+](C)(C)CC(=O)NCCCCCCCC.[Br-].[Br-]	100 µg/mL	1 µg/mL	2 µg/mL	1 µg/mL	–
CCCCCCCCNC(=O)C[N+](C)(C)CC[N+](C)(C)CC(=O)NCCCCCCCC.[Br-].[Br-]	350 µg/mL	2 µg/mL	3.9 µg/mL	8 µg/mL	–
N,N,N-trimethylhexadecan-1-aminium bromide	–	–	–	–	MBEC [1]: Active; MBEC [2]: Active
CC(=O)O[C@H]1C[C@@]2(C)[C@@H](C[C@@H](O)[C@H]3[C@@]4(C)CC[C@@H](O)[C@@H](C)[C@@H]4CC[C@@]32C)/C1=C(\CCC=C(C)C)C(=O)O [FUSIDIC ACID]	–	–	–	–	Activity [21]: Active; Activity [22]: 2.2 log10CFU/g
CCCCCCCCCCNC(=O)C[N+](C)(C)CCCCCCCC[N+](C)(C)CC(=O)NCCCCCCCCCC.[Br-].[Br-]	55 µg/mL	2 µg/mL	2 µg/mL	4 µg/mL	–
CCCCCCCCCCNC(=O)C[N+](C)(C)CCCCCCCCCCCC[N+](C)(C)CC(=O)NCCCCCCCCCC.[Br-].[Br-]	50 µg/mL	31 µg/mL	62 µg/mL	500 µg/mL	–
CCCCCCCCCCNC(=O)C[N+](C)(C)CC[N+](C)(C)CC(=O)NCCCCCCCCCC.[Br-].[Br-]	65 µg/mL	2 µg/mL	2 µg/mL	4 µg/mL	Selectivity Index [8]: 32; Activity [9]: Active; Activity [12]: Active; Activity [13]: Active; Activity [14]: Active; Selectivity Index [15]: 16
CCCCCCCCNC(=O)C[N+](C)(C)CCCCCC[N+](C)(C)CC(=O)NCCCCCCCC.[Br-].[Br-]	300 µg/mL	2 µg/mL	4 µg/mL	6 µg/mL	Selectivity Index [8]: 150; Activity [9]: Active; Activity [12]: Active; Activity [13]: Active; Activity [14]: Active; Selectivity Index [15]: 50
CCCCCCCCCC[N+](C)(C)CCCCCCCCCC	–	–	–	–	MBEC [1]: Active; MBEC [2]: Active
CCCCCCNC(=O)C[N+](C)(C)CCCCCC[N+](C)(C)CC(=O)NCCCCCC.[Br-].[Br-]	> 1000 µg/mL	62.5 µg/mL	125 µg/mL	125 µg/mL	–
CCCCCCCCNC(=O)C[N+](C)(C)CCCC[N+](C)(C)CC(=O)NCCCCCCCC.[Br-].[Br-]	310 µg/mL	2 µg/mL	3.9 µg/mL	8 µg/mL	–
CCCCCCNC(=O)C[N+](C)(C)CCCCCCCCCC[N+](C)(C)CC(=O)NCCCCCC.[Br-].[Br-]	> 1000 µg/mL	4 µg/mL	4 µg/mL	6 µg/mL	Selectivity Index [8]: 310; Activity [9]: Active; Activity [12]: Active; Activity [13]: Active; Activity [14]: Active; Selectivity Index [15]: 207
